Reference: the RNAGym collection of RNA variant scans (doi:10.1126/science.aae0568)
Fewer inactive variants are shown than the library holds.

B1: tRNA (parent)
chain: GUUCCGUUGGCGUAAUGGUAACGCGUCUCCCUCCUAAGGAGAAGACUGCGGGUUCGAGUCCCGUACGGAACG

Variants of: B1
Test: yeast fitness relative to wild type (ratio to wild type); higher = fitter; tRNA-Arg(CCU), competitive growth, 37 C, YPD
Procedure, shortened: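 Amplicons of the tRNA-Arg(CCU) gene were sequenced, 100-nucleotide paired-end, from the start population and from each end population of a pooled yeast competition. The competition, in six parallel replicates, lasted 24 hours in YPD at 37°C. Fitness relative to wild type was calculated from changes in genotype frequencies. Genotypes had to have ≥ 100 starting reads, and estimates < 0.5 were set to 0.5.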
In the case of GUUCCGCUGGCGUAGUGCUAACGCGUCUCCCUCCUAAGGAGAAGACUGCGGGUUCGAGUCCCGUACGGAACG [U7C A15G G18C], the yeast fitness is reported as at most 0.5.
Variant GUUCCGAUGGCGUAAUGGUAACACGUCUCCCUCCUAAGGAGGAGACUGCGGGUUCGAGUCCUGUACGGAACG [U7A G23A A42G C62U] has a yeast fitness of at most 0.5.
Variant GUUCCGAAGCCGUAAUGGUAACGCGUGUCCCUCGUAAGGAGAAGCCUGCGGGUUCGAGUCCCGUACGUAACG [U7A U8A G10C C27G C34G A45C G68U] has a yeast fitness of at most 0.5.
Variant GUUCCGAUGGCGUAAUGGUAACGCGUCUCCCUCCUAAGGAGAACACUGCGGGUUCGAGUCCCAUACGGAACG [U7A G44C G63A] has a yeast fitness of at most 0.5.
GUUCCGCUGGCGUAAUGGUAACGCGUCUCCCUCCUACGGCGAAGUCUGCGGGUUCGCGUCCCGUACGGACCG [U7C A37C A40C A45U A57C A70C] gave a yeast fitness of at most 0.5.
GUUCCGCUGGAGUAAUGGUAACGCGUGUCCCUCCUAAGGAGAAGACUGCGGGUUCGGGUCCCGUACGGAACG [U7C C11A C27G A57G] showed a yeast fitness of at most 0.5.
With GUUCCGCUGGCGUGAUGGUAACGCGUCUCCCUCCUAAGGAGAUGACUGGGGGUUCGAGUCCCGUACGGAACG [U7C A14G A43U C49G] the yeast fitness was at most 0.5.
Work on GUUCCGCUGGGGUAAUGGUAACGCGUCUCCCGCCUAAGGAGAAGACUGCGGGUUCGAGUCCCGUACGGAACG [U7C C11G U32G] yielded a yeast fitness of at most 0.5.
With GUUCCGCUGGCGUAAUGGUAACGCGUCUCCCUCCUAAGGAGUAGACUGCGGGUUCGAGUCCCGUACGGAUCG [U7C A42U A70U] the yeast fitness was 0.584.
Work on GUUCCGCUGGCGUGAUGGUAACGCGUCUCCCUGCUAAGGAGAAGACUGCGGGUUCGAGUCCCGUACGCAACG [U7C A14G C33G G68C] yielded a yeast fitness of at most 0.5.
Work on GUUCCGAUGGCGUAAUGGUAACCCGUCUCCCUGCUAAGGAGAAGAUUGCGGGUUCGAGUCCCGCACGGAACG [U7A G23C C33G C46U U64C] yielded a yeast fitness of 0.579.
In the case of GUUCCGAUGGCGUAAUAGUAACGCGUCUCCCUCCUAAGGAGAAGACUGCGGGUUCGAGUCCCGUACGGAACG [U7A G17A], the yeast fitness is reported as 0.731.
Variant GUUCCGAUGGCGUAAUGGUAACCCGUCUCCUUCCUAAGGAGAAGACUGCGGGUUCGAGUCCCGUACGGAACG [U7A G23C C31U] has a yeast fitness of at most 0.5.
GUUCCGCUGGCGUAAUGGUAAUGCGUCUGCCUCCUAAGGAGAAGACUGCGGGUUCAAGUCCCGUACGGAUCG [U7C C22U C29G G56A A70U] showed a yeast fitness of at most 0.5.
Work on GUUCCGCUGGCGUAAUGGUAGCGCGUCUCCCUCCUAAGGAGAAGACUGCGGGUUCGAGUCCCGUACGGAACG [U7C A21G] yielded a yeast fitness of 0.761.
GUUCCGCUGGCGUAUUGGUAACGCGUCUACCUCCUAACGAGAAGACUGCGGGUUCGAGUCCCGUACGGAACG [U7C A15U C29A G38C] showed a yeast fitness of at most 0.5.
In the case of GUUCCGCUGGCGUAUUGGUAACGCGUCUCCCUCCUAAGGAGAAGACUGCGGGUUCGAGUCCCGUACGGUACG [U7C A15U A69U], the yeast fitness is reported as 0.527.
GUUCCGAUGGCGUAAUGGUAACGCGCCUCCCUCCUAAGGAGAAGACUGCGGGUUCGAGUCCCGAACGGAACG [U7A U26C U64A] showed a yeast fitness of at most 0.5.
For GUUCCGCUGGCGUAAUGGUAACGCGUCUCCCUCCUAAGGAGAAGCCUGCGGGUUCGAGUCCCGUACGGAGCG [U7C A45C A70G], the yeast fitness was at most 0.5.
For GUUCCGAUGGCGUAACAGUAACGCGUCUUCAUCCUAAGGAGAAGACUGCGGGUUCGAAUCCCGUACGGAACG [U7A U16C G17A C29U C31A G58A], the yeast fitness was at most 0.5.
For GUUCCGCUGGCGUAAUGGUAACGGGUCUCCCUCCUAAGGAGAAGACUGCGGGUUCGAGUCCCGUACGGAACG [U7C C24G], the yeast fitness was 0.645.
GUUCCGAUGGCGUAACGGUAUCGCGACUCCCUCCUAAGGAGAAGACUGCGGGUUCGAGUCCCGUACGGAACG [U7A U16C A21U U26A] showed a yeast fitness of 0.537.
GUUCCGCUGGCGUAAUGGUAUCGCGUCUCUCUGCUAAGGAGAAGACUGCGGGUUCGAGUCCCGUACGGAUCG [U7C A21U C30U C33G A70U] showed a yeast fitness of at most 0.5.
GUUCCGCUGGCGUUAUGGUAACGCGUCUCCCUCCUAAGGAGAAGACUGCGGGUUCGAGUCCCGUACGAAACG [U7C A14U G68A] gave a yeast fitness of at most 0.5.
Work on GUUCCGAUGGCGUAAUGGUAACGCGUCUCCCACCUAAGGAGAAGACUGCGGGUUCGAGUCCCGUACGGAACG [U7A U32A] yielded a yeast fitness of 0.588.
Variant GUUCCGAUGGCGUAAUGGUAACGCGUCUCCCCCCUAAGGAGAAGACUGCGGGUUCGAGUCCCGUACGGAACG [U7A U32C] has a yeast fitness of 0.764.
For GUUCCGAUGGCGUAAUGGGAACGCGUCUCCCUCCUAAGGAGAAGACUGCGGGUUCGAGUCCCGUACGGAGCG [U7A U19G A70G], the yeast fitness was at most 0.5.
Work on GUUCCGCUGGAGUAAUGGUAACGCGUCUCGCUCCUAAGGAGAAGACUGCGGGUUCGAGUCCCGUAUGGUACG [U7C C11A C30G C66U A69U] yielded a yeast fitness of at most 0.5.
GUUCCGAUGGCGUAACGGUAACGGGUCUCGCUCCUUAGGAGAAGACUGCGGGUUCGAGUCCCGUACGGAACG [U7A U16C C24G C30G A36U] gave a yeast fitness of at most 0.5.
For GUUCCGAUGGCAUAAUGGUAACGCGUCUCCCUCCUAAGGAGAAGACUGCGGGUUCGAGUCCCGAACGGAACG [U7A G12A U64A], the yeast fitness was at most 0.5.
GUUCCGCUGGCGUAAUGGUAGCGCGUCUCCCUCCUAAGGAGUAGACUGCGGGUUCGAAUCCCGUACGGAACG [U7C A21G A42U G58A] showed a yeast fitness of 0.552.
With GUUCCGCUGGCGUAAUGGUUACGCGUCUUGCUCAAAAGGAGAAGACUGCGGGUUCGAGUCCCGUAAGGAACG [U7C A20U C29U C30G C34A U35A C66A] the yeast fitness was at most 0.5.
GUUCCGCUGGCGUAAUGGUAACGCGUCUCCCUCCUACGGAGAAGACUGCGGGUUCGAGUGCCGUUCGGACCG [U7C A37C C60G A65U A70C] gave a yeast fitness of 0.569.
With GUUCCGCUGGCGUAUUGGUAACGCGUCUCCCUCAUAAGCCGAAGACUGCGGGUUCCAGUCGGGUACGCAACG [U7C A15U C34A G39C A40C G56C C61G C62G G68C] the yeast fitness was at most 0.5.
Variant GUUCCGAUGGCGUAAUGGUAACGCGUCUCCCUCCUAAGGACAAGACUGCGGGUACGAGUCCCGUACGGAACG [U7A G41C U54A] has a yeast fitness of 0.588.
Work on GUUCCGAUGGCGUAAUGGUAACGCGUCUCCCUCCUAAGGAGAAGACUGCGGGUUCAAGUCCCGUACGGAACG [U7A G56A] yielded a yeast fitness of 0.673.
For GUUCCGCUGGCGUGAUGGUCACGCGUCUCCCUCCUAAGGAGAAGACUGCGGGUUCGGGUCCCGUACGGAACG [U7C A14G A20C A57G], the yeast fitness was at most 0.5.
GUUCCGAUGGCGUAAUGGUAACGCGUCUCCCGACUAAGGAGAAGACUGCGGGUUCGAGUCCGGUAUGGAACG [U7A U32G C33A C62G C66U] showed a yeast fitness of at most 0.5.
